Experimental data: ChEMBL document CHEMBL1250480, “Design, synthesis and qualitative structure-activity evaluations of novel hexahydropyrano[3,2-c][1,2]diazepin-3(4H)-one and tetrahydropyrano[3,2-b]pyrrol-2(1H)-one derivatives as anticancer agents” (Eur J Med Chem, 2010)

Experiments:
Format in all cases: functional, cell-based
[1] = tested on: A549; experiment: Cytotoxicity against human A549 cells after 48 hrs by SRB assay; conditions: A549, 48 h
Summary of the method: (§1)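 Cells grown in RPMI-1640 with 10% FBS and antibiotics at 37 °C, 5% CO2. Agents from fresh 1 mg/ml DMSO stocks were diluted in medium and applied for 48 h at 37 °C in triplicate wells. Cells were fixed with cold 50% TCA, stained with 0.4% SRB, and the dye solubilized in 10 mM Tris pH 10.5 before reading A570. IC50 is the concentration giving 50% reduction in net protein increase versus untreated cells, after blank correction. Values are the mean ± SEM of at least two independent runs.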

[2] = tested on: SK-N-SH; experiment: Cytotoxicity against human SK-N-SH cells after 48 hrs by SRB assay; summary of the method: as §1
[3] = tested on: SK-BR-3; experiment: Cytotoxicity against human SK-BR-3 cells after 48 hrs by SRB assay; conditions: SK-BR-3, 48 h; summary of the method: as §1
[4] = tested on: DU-145; experiment: Cytotoxicity against human DU145 cells after 48 hrs by SRB assay; conditions: DU-145, 48 h; summary of the method: as §1
[5] = tested on: HCT-116; experiment: Cytotoxicity against human HCT116 cells after 48 hrs by SRB assay; conditions: HCT-116, 48 h; summary of the method: as §1

| SMILES | IC50 [1] [µM] | IC50 [2] [µM] | IC50 [3] [µM] | IC50 [4] [µM] | IC50 [5] [µM] |
| --- | --- | --- | --- | --- | --- |
| CO[C@@H]1CC=C2NN(c3ccc(C)cc3)C(=O)CC[C@]2(c2ccccc2)O1 | 3.17 | 1.7 | 2.7 | 2.2 | 2.5 |
| CO[C@@H]1CC=C2NN(c3ccc([N+](=O)[O-])cc3)C(=O)CC[C@]2(c2ccccc2)O1 | 9.49 | 7.3 | 7.7 | 9.2 | 8.7 |
| COc1cc(OC)cc(N2NC3=CC[C@@H](OC)O[C@@]3(c3ccccc3)CCC2=O)c1 | 2.9 | 3.2 | 1.2 | 2.4 | 2.1 |
| CO[C@@H]1CC=C2NN(c3ccccn3)C(=O)CC[C@]2(c2ccccc2)O1 | 1.48 | 2.1 | 1.12 | 1.29 | 1.4 |
| CO[C@@H]1CC=C2NN(c3c[nH]c4ccccc34)C(=O)CC[C@]2(c2ccccc2)O1 | 1.11 | 1 | 1.2 | 1.13 | 1.1 |
| COc1ccc(N2NC3=CC[C@@H](OC)O[C@@]3(c3ccccc3)CCC2=O)cc1 | 5.1 | 4.6 | 2.4 | 4.1 | 3.1 |
| CO[C@@H]1CC=C2NN(c3cc(Cl)cc(Cl)c3)C(=O)CC[C@]2(c2ccccc2)O1 | 6.13 | 7.11 | 6.35 | 8.46 | 6.52 |
| CO[C@@H]1CC=C2N(c3ccc(C)cc3)C(=O)C[C@]2(c2ccccc2)O1 | 3.92 | 3.5 | 1.1 | 4.4 | 4.3 |
| CO[C@@H]1CC=C2N(c3ccc([N+](=O)[O-])cc3)C(=O)C[C@]2(c2ccccc2)O1 | 7.15 | 9.4 | 6.3 | 8.1 | 8 |
| COc1cc(OC)cc(N2C(=O)C[C@]3(c4ccccc4)O[C@H](OC)CC=C23)c1 | 4.11 | 7.2 | 1.1 | 6.1 | 6.1 |
| CO[C@@H]1CC=C2N(c3ccccn3)C(=O)C[C@]2(c2ccccc2)O1 | 6.11 | 5.1 | 1.1 | 8.3 | 7.3 |
| CO[C@@H]1CC=C2N(c3ccc4[nH]ccc4c3)C(=O)C[C@]2(c2ccccc2)O1 | 5.1 | 4.4 | 1.3 | 4.1 | 5.3 |
| CO[C@@H]1CC=C2N(c3c[nH]c4ccccc34)C(=O)C[C@]2(c2ccccc2)O1 | 5.2 | 8.2 | 2.3 | 7.33 | 7.13 |
| CO[C@@H]1CC=C2N(c3cc(Cl)cc(Cl)c3)C(=O)C[C@]2(c2ccccc2)O1 | 7.53 | 9.67 | 6.54 | 8.17 | 11.2 |
